Test results from ChEMBL document CHEMBL3351639, “Fluorinated analogues of marsanidine, a highly α2-AR/imidazoline I1 binding site-selective hypotensive agent. Synthesis and biological activities” (Eur J Med Chem, 2014).

Columns and labels:
[1] = Displacement of […] from imidazoline I2 receptor in Sprague-Dawley rat kidney membranes after 45 mins by liquid scintillation counting; format: cell membranes, Membrane
[2] = biological target: T1, Alpha-2C adrenergic receptor (Homo sapiens, UniProt P18825); experiment: Displacement of [3H]RS-79948-197 from human alpha2C adrenoceptor expressed in CHO-K1 cells after 45 mins by liquid scintillation counting; format: cell-based
T1 sequence (P18825 whole entry): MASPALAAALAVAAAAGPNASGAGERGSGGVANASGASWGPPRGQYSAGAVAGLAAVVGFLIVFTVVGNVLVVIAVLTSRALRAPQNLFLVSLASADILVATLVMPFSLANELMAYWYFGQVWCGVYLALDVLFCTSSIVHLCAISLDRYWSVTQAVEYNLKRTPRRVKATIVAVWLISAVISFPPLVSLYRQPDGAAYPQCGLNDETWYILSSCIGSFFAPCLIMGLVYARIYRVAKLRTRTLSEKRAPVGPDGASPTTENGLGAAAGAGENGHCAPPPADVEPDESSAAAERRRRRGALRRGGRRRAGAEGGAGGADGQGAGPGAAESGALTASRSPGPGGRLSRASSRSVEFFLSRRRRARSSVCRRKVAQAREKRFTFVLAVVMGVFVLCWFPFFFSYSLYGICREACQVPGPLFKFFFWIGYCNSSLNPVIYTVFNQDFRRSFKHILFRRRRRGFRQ
In short: (§1)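 Membranes from CHO-K1 cells stably expressing each human α2-AR subtype (6–10 µg protein). Used 0.2 nM [3H]RS-79948-197 and 8 serial dilutions of competitor in 50 mM potassium phosphate, pH 7.4. Non-specific binding defined with 100 µM oxymetazoline. Filtration, then scintillation counting. Run in duplicate, at least 3 repeats. One-site nonlinear fit; IC50 converted to Ki by Cheng-Prusoff.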

[3] = biological target: T2, Alpha-2A adrenergic receptor (Homo sapiens, UniProt P08913); experiment: Agonist activity at human alpha2A adrenoceptor expressed in CHO-K1 cells after 30 mins by [35S]GTPgammaS binding assay; format: functional, cell-based
T2 sequence (P08913 whole entry): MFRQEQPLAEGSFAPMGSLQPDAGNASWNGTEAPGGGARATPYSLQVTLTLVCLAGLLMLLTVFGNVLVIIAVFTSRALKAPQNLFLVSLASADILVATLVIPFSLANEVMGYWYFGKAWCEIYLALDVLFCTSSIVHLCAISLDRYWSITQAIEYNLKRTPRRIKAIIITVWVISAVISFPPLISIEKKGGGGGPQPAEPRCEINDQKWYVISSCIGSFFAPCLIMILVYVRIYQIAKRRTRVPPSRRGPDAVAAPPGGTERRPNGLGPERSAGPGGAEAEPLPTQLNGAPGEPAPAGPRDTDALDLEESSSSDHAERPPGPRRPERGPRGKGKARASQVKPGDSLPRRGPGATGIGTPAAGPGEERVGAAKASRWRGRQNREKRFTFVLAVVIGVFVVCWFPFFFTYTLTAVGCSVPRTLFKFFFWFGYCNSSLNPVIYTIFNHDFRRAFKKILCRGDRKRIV
In short: (§2)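 Membranes from CHO cells stably expressing human α2A-AR (5 µg protein) were incubated with 7 or 8 serial dilutions of compound and 0.1 nM [35S]GTPγS. Buffer: 25 mM Tris, 1 mM EDTA, 5 mM MgCl2, 20 mM NaCl, 1 µM GDP, 1 mM DTT, 30 µM ascorbic acid, pH 7.4. Incubation 30 min at RT, then vacuum filtration and scintillation counting. Run in duplicate, at least 3 repeats.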

[4] = biological target: T2, Alpha-2A adrenergic receptor; experiment: Displacement of [3H]RS-79948-197 from human alpha2A adrenoceptor expressed in CHO-K1 cells after 45 mins by liquid scintillation counting; format: cell-based; in short: as §1
[5] = biological target: T3, Alpha-2B adrenergic receptor (Homo sapiens, UniProt P18089); experiment: Displacement of [3H]RS-79948-197 from human alpha2B adrenoceptor expressed in CHO-K1 cells after 45 mins by liquid scintillation counting; format: cell-based; in short: as §1
T3 sequence (P18089 whole entry): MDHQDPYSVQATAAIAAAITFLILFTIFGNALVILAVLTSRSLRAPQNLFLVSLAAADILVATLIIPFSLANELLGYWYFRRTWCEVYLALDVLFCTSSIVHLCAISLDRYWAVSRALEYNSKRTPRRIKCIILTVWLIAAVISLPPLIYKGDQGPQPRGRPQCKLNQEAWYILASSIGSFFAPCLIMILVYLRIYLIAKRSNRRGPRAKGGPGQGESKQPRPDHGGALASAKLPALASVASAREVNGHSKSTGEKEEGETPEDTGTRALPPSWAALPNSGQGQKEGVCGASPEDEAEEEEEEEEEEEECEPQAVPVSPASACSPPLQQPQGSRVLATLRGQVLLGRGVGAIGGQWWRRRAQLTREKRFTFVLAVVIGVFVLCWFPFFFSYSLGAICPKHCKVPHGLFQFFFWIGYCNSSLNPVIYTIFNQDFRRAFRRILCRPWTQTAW

[6] = biological target: T4, Alpha-2A adrenergic receptor (Homo sapiens) (UniProt P08913); experiment: Intrinsic activity at human alpha2A adrenoceptor expressed in CHO-K1 cells after 30 mins by [35S]GTPgammaS binding assay relative to norepinephrine; format: functional, cell-based; in short: as §2
T4 sequence (whole entry): T2 sequence (P08913 whole entry)

[7] = biological target: T5, Adrenergic receptor alpha-2 (Rattus norvegicus, UniProt P22086+P19328+P22909); experiment: Displacement of [3H]RX821002 from alpha2-adrenoceptor in Sprague-Dawley rat brain membranes after 45 mins by liquid scintillation counting; format: cell membranes, Membrane
T5 sequence (P22086 whole entry): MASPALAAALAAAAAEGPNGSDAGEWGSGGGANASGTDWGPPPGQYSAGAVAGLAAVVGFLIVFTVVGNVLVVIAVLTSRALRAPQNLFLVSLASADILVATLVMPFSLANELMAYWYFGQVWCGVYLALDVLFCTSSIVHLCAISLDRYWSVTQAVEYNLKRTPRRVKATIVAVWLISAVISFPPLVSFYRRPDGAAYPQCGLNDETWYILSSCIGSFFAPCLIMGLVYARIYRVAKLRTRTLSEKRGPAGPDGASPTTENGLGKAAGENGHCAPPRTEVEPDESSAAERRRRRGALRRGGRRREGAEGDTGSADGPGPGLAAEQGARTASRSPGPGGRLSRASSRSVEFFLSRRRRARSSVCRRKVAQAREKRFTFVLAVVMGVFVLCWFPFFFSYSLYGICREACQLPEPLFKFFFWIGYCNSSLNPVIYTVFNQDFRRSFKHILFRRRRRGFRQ
T5 sequence (P19328 whole entry): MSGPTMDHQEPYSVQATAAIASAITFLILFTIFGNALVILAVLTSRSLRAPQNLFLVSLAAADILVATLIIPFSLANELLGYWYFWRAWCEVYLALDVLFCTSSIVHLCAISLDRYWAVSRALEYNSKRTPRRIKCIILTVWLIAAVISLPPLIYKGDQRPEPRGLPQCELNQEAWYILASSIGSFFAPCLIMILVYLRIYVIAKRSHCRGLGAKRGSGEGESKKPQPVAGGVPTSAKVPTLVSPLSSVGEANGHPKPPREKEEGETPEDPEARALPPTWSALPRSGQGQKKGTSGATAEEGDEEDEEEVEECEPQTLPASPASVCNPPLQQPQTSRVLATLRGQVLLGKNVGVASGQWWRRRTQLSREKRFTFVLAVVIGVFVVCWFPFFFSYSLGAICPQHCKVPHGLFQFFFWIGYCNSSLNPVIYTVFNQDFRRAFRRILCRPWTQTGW
T5 sequence (P22909 whole entry): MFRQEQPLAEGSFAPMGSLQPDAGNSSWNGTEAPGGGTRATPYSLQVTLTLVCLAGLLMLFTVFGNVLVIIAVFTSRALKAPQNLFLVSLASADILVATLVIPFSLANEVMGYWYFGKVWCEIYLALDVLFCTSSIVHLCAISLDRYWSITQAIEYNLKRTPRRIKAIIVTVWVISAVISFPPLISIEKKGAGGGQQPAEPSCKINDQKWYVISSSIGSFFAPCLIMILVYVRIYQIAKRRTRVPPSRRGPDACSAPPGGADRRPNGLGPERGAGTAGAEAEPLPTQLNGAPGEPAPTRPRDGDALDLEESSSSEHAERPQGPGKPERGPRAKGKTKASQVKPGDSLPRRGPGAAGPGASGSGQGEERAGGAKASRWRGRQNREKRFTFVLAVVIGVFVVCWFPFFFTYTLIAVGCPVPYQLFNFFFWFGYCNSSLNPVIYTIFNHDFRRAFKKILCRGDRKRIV
In short: (§3)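 Crude P2 membranes from brains of male Sprague-Dawley rats (250–280 g), 0.2–0.3 mg protein. Radioligand 1 nM [3H]RX821002 (α2) or [3H]prazosin (α1); 11 concentrations of compound, 0.1 nM–100 µM. Non-specific binding: 10 µM rauwolscine (α2) or 10 µM phenylephrine (α1). Triplicate incubation, RT, 45 min. PEI-soaked glass-fibre filtration, then scintillation counting. Ki by Cheng-Prusoff; 3–4 experiments, or one for low-affinity compounds.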

Nischarin = Nischarin (Rattus norvegicus, UniProt Q4G017); experiment: Displacement of […] from imidazoline I1 receptor in Sprague-Dawley rat kidney membranes after 45 mins by liquid scintillation counting; format: cell membranes, Membrane
[8] = biological target: T6, Adrenergic receptor alpha-1 (Rattus norvegicus, UniProt P15823+P23944+P43140); experiment: Displacement of [3H]prazosin from alpha1-adrenoceptor in Sprague-Dawley rat brain membranes after 45 mins by liquid scintillation counting; format: cell membranes, Membrane; in short: as §3
T6 sequence (P15823 whole entry): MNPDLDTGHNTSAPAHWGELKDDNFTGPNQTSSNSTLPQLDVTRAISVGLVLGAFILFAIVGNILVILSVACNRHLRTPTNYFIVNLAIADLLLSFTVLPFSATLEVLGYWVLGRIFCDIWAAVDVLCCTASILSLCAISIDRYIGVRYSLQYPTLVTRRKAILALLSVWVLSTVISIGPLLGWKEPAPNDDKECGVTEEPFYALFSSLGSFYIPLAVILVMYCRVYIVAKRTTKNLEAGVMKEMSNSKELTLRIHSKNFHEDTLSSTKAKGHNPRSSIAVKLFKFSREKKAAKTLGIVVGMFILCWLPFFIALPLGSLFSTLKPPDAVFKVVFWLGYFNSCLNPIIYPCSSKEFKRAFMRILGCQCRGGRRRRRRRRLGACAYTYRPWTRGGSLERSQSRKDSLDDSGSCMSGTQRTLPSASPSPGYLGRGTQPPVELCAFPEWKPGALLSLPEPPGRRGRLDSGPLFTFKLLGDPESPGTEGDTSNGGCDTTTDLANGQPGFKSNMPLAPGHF
T6 sequence (P23944 whole entry): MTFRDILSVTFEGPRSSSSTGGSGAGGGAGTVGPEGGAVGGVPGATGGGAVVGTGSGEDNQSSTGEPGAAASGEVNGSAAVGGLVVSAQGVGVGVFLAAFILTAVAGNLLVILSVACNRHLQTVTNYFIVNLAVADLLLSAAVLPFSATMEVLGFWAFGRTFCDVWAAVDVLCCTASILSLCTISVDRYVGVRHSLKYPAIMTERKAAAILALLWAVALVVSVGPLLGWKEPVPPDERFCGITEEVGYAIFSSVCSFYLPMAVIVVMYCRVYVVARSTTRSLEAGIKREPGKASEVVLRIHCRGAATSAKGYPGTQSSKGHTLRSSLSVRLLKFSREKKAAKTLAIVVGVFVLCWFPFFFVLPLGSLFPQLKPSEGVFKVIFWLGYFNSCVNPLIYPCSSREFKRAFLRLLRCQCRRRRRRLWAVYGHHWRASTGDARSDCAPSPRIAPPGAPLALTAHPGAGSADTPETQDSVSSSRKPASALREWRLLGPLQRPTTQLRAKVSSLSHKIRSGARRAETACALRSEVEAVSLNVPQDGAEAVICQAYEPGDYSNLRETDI
T6 sequence (P43140 whole entry): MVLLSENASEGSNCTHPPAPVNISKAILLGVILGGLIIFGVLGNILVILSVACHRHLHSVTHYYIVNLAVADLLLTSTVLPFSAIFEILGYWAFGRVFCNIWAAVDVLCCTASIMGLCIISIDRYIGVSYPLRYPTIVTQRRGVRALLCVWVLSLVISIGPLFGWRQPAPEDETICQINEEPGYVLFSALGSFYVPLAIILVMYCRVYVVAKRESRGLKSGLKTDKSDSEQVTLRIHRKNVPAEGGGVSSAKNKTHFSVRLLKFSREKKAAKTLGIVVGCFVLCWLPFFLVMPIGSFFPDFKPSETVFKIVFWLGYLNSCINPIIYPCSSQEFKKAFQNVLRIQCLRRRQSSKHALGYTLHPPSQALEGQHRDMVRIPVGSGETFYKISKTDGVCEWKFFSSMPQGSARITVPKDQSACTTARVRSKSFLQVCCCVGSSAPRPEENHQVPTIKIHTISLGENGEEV

Chain of Nischarin (Q4G017 whole entry): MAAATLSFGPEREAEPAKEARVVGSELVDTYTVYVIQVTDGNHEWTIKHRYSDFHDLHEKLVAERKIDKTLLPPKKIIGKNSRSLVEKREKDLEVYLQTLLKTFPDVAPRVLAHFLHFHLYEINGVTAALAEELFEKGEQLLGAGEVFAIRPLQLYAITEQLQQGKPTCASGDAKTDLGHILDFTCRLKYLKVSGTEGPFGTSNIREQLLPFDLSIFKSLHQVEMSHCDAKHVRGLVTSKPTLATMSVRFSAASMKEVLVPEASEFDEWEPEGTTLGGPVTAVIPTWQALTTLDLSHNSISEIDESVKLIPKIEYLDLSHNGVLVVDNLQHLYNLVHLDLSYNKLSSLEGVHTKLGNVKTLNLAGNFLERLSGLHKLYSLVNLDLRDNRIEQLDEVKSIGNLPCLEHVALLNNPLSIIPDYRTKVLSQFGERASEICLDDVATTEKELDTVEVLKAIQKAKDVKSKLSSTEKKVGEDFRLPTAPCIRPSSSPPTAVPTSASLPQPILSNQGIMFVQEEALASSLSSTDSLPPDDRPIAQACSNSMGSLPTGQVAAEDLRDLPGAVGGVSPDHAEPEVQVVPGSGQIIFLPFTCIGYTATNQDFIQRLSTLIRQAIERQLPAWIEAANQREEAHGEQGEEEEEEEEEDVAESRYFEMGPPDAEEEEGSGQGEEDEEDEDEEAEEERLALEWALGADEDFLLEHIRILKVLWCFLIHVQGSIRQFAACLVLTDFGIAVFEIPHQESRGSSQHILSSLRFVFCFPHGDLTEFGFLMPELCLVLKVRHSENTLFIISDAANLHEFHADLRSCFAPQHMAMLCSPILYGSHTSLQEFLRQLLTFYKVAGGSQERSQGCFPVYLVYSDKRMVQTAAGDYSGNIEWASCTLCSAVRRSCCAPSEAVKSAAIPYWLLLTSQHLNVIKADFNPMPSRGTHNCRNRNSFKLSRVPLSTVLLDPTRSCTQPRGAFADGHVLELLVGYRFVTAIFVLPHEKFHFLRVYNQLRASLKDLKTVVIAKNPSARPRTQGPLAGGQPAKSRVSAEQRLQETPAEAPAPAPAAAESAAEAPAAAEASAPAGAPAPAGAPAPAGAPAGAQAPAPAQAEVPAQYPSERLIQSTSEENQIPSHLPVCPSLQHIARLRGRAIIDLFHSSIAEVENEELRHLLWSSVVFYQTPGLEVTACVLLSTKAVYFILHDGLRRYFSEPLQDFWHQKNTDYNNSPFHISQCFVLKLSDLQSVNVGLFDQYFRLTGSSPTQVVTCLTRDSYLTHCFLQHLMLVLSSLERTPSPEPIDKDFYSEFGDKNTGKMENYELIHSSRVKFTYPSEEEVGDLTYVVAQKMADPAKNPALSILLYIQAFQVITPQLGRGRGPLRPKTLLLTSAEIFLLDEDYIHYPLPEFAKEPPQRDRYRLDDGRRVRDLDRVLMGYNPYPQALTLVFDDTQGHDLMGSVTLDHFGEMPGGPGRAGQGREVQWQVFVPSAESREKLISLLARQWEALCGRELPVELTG

Structure (SMILES): c1ccc2c(c1)cnn2N=C1NCCN1 [MARSANIDINE]
- Ki [1]: 16.9 µM
- Ki [2]: 0.64 µM
- EC50 [3]: 0.0933 µM
- Ki [4]: 0.052 µM
- Ki [5]: 0.079 µM
- Intrinsic activity [6]: 14%
- Ki [7]: 0.01405 µM

Structure (SMILES): Fc1c(F)c(F)c2c(cnn2N=C2NCCN2)c1F
- Ki [1]: 22.7 µM
- IC50 (Nischarin): 5.83 µM
- Ki [8]: 19.793 µM
- Ki [7]: 3.717 µM

Structure (SMILES): Fc1cccc2c1cnn2CC1=NCCN1
- Ki [1]: 0.0219 µM
- IC50 (Nischarin): 1.77 µM
- Ki [8]: 0.5347 µM
- Ki [7]: 0.1873 µM

Structure (SMILES): Fc1cccc2c1cnn2N=C1NCCN1
- Ki [1]: 6.18 µM
- IC50 (Nischarin): 14.8 µM
- Ki [8]: 3.807 µM
- Ki [7]: 0.416 µM
